What was measured:
Plasma [1] = test: Metabolic stability in human plasma assessed as compound conversion to metabolite C7'-C8' E isomer at 55 uM after 20 mins at 37 degC; type: ADME, cell-free
Plasma [2] = test: Metabolic stability in mouse plasma assessed as compound conversion to metabolite C7'-C8' E isomer; type: ADME, cell-free
Blood = test: Metabolic stability in mouse blood assessed as compound conversion to metabolite C7'-C8' E isomer; type: ADME, tissue-based
[3] = Inhibition of PKAtau by TR-FRET based LanthaScreen assay
In short: (§1)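 TR-FRET LanthaScreen kinase assay with phosphorylation of a substrate; FGFR3 used as the K651E mutant. IC50 derived from two independent experiments; for some compounds, ALK and cKIT values are averages ± SDs of three independent experiments.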

[4] = target: Tyrosine-protein kinase ABL1 (Homo sapiens, UniProt P00519, T315I); test: Inhibition of cABL T315I mutant by Caliper mobility shift assay
In short: (§2)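 Caliper microfluidic mobility shift readout of substrate phosphorylation, run per the group's earlier kinase protocol. IC50 taken from two independent experiments.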

[5] = target: cAMP-dependent protein kinase catalytic subunit alpha (Homo sapiens, UniProt P17612); test: Inhibition of PKAalpha by TR-FRET LanthaScreen assay
[6] = target: Non-receptor tyrosine-protein kinase TYK2 (Homo sapiens, UniProt P29597); test: Inhibition of TYK2 by TR-FRET based LanthaScreen assay
Non-receptor tyrosine-protein kinase TYK2, sequence (P29597 whole entry): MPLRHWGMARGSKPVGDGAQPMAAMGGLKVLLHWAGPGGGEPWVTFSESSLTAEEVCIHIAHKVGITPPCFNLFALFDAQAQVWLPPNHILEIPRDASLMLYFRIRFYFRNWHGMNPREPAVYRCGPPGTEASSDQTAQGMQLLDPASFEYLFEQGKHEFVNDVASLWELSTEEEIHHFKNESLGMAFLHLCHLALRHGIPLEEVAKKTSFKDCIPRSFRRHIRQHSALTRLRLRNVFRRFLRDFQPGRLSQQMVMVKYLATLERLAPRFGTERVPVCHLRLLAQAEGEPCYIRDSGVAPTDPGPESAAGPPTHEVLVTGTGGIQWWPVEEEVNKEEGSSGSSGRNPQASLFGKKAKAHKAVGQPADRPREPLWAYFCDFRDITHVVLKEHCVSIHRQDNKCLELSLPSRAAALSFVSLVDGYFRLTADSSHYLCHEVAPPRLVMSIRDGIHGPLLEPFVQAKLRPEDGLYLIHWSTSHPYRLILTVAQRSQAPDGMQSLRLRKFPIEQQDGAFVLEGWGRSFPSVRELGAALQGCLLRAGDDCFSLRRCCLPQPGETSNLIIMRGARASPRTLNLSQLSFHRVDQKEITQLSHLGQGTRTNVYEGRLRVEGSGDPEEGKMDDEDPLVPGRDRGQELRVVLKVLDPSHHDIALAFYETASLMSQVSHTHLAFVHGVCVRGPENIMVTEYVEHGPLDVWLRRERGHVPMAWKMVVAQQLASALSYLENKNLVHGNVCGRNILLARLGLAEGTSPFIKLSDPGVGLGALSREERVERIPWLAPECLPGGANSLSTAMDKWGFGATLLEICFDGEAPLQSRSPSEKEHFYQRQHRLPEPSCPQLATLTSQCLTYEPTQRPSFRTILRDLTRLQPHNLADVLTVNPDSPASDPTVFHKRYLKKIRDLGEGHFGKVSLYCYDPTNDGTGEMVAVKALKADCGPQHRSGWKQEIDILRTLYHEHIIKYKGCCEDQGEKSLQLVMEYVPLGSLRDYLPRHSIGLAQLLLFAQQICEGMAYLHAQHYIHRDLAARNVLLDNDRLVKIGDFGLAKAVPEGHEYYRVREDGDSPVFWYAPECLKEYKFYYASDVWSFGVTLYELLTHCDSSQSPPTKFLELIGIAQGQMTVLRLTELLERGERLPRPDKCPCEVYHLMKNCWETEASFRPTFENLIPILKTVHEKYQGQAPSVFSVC
In short: (§3)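 LanthaScreen TR-FRET kinase format, run per the group's earlier protocol. IC50 from two independent experiments; for some compounds, PDGFRα and VEGFR2 values are means ± SD of three independent runs. The FGFR3 used was the K651E mutant.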

[7] = target: Tyrosine-protein kinase JAK3 (Homo sapiens, UniProt P52333); test: Inhibition of JAK3 by Caliper mobility shift assay; in short: as §2
[8] = target: Tyrosine-protein kinase JAK1 (Homo sapiens, UniProt P23458); test: Inhibition of JAK1 by TR-FRET based LanthaScreen assay
[9] = target: ALK tyrosine kinase receptor (Homo sapiens, UniProt Q9UM73); test: Inhibition of ALK by TR-FRET based LanthaScreen assay; in short: as §1
ALK tyrosine kinase receptor, sequence (Q9UM73 whole entry): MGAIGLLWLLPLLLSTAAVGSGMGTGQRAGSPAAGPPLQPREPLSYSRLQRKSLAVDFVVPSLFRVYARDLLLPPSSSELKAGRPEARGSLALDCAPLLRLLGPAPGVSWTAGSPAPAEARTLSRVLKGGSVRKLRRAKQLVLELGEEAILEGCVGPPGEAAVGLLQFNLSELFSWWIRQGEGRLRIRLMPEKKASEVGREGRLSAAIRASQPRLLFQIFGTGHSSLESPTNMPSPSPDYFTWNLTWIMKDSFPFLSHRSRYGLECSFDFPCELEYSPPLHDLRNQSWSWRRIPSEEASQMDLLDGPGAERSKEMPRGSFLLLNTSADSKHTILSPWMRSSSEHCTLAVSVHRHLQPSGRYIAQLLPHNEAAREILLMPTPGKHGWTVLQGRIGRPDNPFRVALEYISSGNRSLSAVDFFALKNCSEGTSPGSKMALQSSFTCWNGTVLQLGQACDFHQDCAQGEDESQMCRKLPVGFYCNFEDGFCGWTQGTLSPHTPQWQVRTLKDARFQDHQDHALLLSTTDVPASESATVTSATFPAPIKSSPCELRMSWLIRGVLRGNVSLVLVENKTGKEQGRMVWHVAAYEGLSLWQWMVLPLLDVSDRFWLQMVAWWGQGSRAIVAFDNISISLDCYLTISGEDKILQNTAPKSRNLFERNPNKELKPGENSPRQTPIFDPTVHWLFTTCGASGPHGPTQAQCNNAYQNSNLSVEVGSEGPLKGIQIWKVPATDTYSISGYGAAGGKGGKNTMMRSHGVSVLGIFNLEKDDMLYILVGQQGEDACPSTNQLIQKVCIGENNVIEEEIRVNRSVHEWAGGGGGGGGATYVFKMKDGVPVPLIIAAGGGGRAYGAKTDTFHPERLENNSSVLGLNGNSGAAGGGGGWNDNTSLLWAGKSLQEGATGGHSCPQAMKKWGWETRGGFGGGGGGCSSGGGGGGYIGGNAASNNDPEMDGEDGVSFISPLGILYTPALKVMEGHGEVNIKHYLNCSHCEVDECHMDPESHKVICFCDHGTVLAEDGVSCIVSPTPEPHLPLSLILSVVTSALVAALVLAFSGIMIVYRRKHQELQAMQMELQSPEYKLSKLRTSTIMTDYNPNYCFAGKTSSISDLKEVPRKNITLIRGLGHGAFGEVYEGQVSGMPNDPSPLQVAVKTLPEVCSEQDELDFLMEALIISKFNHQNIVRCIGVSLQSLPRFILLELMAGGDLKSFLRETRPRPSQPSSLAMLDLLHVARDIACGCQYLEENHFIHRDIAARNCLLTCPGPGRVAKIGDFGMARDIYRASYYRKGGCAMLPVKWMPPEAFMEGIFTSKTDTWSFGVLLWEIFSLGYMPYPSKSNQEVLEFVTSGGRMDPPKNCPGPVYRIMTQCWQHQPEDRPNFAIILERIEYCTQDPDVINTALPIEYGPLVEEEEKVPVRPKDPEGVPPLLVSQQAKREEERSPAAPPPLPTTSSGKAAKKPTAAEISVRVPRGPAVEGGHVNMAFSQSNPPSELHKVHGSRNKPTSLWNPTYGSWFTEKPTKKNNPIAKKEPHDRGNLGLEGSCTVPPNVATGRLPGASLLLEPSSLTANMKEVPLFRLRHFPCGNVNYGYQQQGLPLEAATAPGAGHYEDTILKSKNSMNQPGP

[10] = target: Rho-associated protein kinase 2 (Homo sapiens, UniProt O75116); test: Inhibition of ROCK2 by Caliper mobility shift assay; in short: as §2
[11] = target: Serine/threonine-protein kinase N2 (Homo sapiens, UniProt Q16513); test: Inhibition of PKN2 by Caliper mobility shift assay; in short: as §2
[12] = target: Proto-oncogene tyrosine-protein kinase receptor Ret (Homo sapiens, UniProt P07949); test: Inhibition of RET by TR-FRET based LanthaScreen assay; in short: as §3
Proto-oncogene tyrosine-protein kinase receptor Ret, sequence (P07949 whole entry): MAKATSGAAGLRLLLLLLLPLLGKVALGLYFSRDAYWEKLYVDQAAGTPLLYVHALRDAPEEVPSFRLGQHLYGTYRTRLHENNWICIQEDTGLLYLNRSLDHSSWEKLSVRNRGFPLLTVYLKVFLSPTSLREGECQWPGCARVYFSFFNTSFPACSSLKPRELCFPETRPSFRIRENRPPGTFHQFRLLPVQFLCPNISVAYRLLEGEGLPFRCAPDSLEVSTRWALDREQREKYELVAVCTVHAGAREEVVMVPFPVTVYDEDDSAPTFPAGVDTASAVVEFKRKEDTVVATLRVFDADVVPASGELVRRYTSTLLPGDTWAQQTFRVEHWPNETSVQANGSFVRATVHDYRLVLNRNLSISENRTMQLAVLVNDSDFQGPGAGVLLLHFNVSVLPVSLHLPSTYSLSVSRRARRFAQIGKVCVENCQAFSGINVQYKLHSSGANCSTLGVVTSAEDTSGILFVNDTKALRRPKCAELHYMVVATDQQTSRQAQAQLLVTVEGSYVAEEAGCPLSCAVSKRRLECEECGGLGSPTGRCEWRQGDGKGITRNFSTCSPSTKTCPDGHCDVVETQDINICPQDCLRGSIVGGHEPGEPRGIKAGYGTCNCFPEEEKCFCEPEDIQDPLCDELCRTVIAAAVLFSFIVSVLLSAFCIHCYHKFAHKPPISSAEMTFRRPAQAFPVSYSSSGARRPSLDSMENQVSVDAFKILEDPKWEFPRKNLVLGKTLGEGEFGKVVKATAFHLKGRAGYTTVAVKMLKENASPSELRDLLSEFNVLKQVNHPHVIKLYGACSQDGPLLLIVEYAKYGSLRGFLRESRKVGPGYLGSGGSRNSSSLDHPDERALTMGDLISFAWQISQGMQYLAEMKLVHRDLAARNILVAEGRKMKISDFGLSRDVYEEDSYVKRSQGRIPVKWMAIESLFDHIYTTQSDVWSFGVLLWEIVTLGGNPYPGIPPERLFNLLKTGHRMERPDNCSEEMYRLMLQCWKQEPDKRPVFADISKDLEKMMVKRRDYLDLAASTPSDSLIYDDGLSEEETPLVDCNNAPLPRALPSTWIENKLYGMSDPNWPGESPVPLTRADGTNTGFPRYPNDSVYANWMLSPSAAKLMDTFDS

[13] = target: Mitogen-activated protein kinase 1 (Homo sapiens, UniProt P28482); test: Inhibition of ERK2 by Caliper mobility shift assay
Mitogen-activated protein kinase 1, sequence (P28482 whole entry): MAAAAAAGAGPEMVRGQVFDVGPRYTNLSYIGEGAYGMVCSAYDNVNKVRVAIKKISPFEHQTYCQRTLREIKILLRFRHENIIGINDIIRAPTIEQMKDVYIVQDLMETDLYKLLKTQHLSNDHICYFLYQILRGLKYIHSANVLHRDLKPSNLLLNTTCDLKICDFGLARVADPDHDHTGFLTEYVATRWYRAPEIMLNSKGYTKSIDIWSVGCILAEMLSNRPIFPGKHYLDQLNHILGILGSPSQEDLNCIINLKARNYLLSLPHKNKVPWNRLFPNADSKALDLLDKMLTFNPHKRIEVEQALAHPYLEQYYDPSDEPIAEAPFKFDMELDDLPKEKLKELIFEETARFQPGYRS
In short: (§4)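 Caliper mobility shift kinase assay with phosphorylation of a substrate; IC50 derived from two independent experiments.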

[14] = target: Mitogen-activated protein kinase 14 (Homo sapiens, UniProt Q16539); test: Inhibition of p38alpha by Caliper mobility shift assay; in short: as §2
[15] = target: Serine/threonine-protein kinase N1 (Homo sapiens, UniProt Q16512); test: Inhibition of PKN1 by Caliper mobility shift assay; in short: as §2
[16] = target: T1, Vascular endothelial growth factor receptor 2 (Homo sapiens, UniProt P35968); test: Inhibition of VEGFR2 by TR-FRET based LanthaScreen assay; in short: as §3
Aurora kinase A = Aurora kinase A (Homo sapiens, UniProt O14965); test: Inhibition of Aurora A kinase by Caliper mobility shift assay; in short: as §2
[17] = target: Hepatocyte growth factor receptor (Homo sapiens, UniProt P08581); test: Inhibition of HGFR by TR-FRET based LanthaScreen assay; in short: as §3
[18] = target: Fibroblast growth factor receptor 3 (Homo sapiens, UniProt P22607); test: Inhibition of FGFR3 by TR-FRET based LanthaScreen assay; in short: as §3
[19] = target: Tyrosine-protein kinase receptor UFO (Homo sapiens, UniProt P30530); test: Inhibition of Axl by TR-FRET based LanthaScreen assay; in short: as §3
Ephrin type-B receptor 4 = target: T2, Ephrin type-B receptor 4 (Homo sapiens, UniProt P54760); test: Inhibition of EPHB4 by TR-FRET based LanthaScreen assay; in short: as §3
T2 sequence (P54760 whole entry): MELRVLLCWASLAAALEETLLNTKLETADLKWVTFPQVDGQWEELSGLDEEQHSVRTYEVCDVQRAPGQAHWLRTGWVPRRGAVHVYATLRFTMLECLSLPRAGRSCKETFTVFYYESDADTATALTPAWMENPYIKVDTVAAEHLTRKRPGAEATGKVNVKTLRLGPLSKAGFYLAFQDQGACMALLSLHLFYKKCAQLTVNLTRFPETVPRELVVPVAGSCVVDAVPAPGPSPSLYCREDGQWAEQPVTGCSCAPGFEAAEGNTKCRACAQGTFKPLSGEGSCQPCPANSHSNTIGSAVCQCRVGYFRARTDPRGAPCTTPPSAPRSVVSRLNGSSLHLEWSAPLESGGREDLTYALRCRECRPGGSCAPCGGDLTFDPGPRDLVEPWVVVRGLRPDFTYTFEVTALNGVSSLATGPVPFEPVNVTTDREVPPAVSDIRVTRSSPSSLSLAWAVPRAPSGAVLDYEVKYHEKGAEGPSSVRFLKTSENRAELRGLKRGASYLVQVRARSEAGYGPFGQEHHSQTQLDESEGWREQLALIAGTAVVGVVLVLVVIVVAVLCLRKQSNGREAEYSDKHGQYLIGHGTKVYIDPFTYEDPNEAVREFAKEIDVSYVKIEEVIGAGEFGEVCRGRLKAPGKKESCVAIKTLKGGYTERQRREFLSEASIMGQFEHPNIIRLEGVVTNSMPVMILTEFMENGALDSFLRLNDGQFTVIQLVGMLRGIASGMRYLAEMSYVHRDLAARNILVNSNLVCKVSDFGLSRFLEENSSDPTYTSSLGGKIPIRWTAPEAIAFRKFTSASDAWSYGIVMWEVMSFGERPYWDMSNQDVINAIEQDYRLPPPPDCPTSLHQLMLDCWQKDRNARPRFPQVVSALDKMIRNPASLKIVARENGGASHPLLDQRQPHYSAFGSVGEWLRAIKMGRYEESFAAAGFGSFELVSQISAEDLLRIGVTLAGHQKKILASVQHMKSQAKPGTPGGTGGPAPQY

[20] = target: Glycogen synthase kinase-3 beta (Homo sapiens, UniProt P49841); test: Inhibition of GSK3-beta by TR-FRET based LanthaScreen assay; in short: as §3
Ephrin type-A receptor 4 = Ephrin type-A receptor 4 (Homo sapiens, UniProt P54764); test: Inhibition of EPHA4 by TR-FRET based LanthaScreen assay; in short: as §3
[21] = target: Platelet-derived growth factor receptor alpha (Homo sapiens, UniProt P16234, V561D); test: Inhibition of PDGFRalpha V561D mutant by TR-FRET based LanthaScreen assay; in short: as §3
[22] = target: Insulin-like growth factor 1 receptor (Homo sapiens, UniProt P08069); test: Inhibition of IGF1R by TR-FRET based LanthaScreen assay; in short: as §3
[23] = target: Tyrosine-protein kinase Lck (Homo sapiens, UniProt P06239); test: Inhibition of LCK by TR-FRET based LanthaScreen assay
Tyrosine-protein kinase Lck, sequence (P06239 whole entry): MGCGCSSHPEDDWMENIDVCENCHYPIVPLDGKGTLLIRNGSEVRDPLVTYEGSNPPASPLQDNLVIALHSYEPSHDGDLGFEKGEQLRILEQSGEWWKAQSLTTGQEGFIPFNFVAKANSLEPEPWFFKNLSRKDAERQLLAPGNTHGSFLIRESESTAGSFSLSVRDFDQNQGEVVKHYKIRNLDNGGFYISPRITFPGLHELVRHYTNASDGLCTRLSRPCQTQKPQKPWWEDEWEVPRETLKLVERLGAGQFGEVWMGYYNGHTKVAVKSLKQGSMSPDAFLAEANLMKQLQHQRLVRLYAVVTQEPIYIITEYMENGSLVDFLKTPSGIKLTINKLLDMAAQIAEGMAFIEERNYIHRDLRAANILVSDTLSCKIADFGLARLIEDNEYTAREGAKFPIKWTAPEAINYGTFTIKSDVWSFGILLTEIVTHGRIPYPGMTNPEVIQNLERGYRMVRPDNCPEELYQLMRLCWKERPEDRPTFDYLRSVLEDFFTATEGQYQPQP

[24] = target: Tyrosine-protein kinase ZAP-70 (Homo sapiens, UniProt P43403); test: Inhibition of ZAP70 by TR-FRET based LanthaScreen assay; in short: as §3
[25] = Inhibition of CDK4D1 by Caliper mobility shift assay; in short: as §4
[26] = target: Receptor tyrosine-protein kinase erbB-2 (Homo sapiens, UniProt P04626); test: Inhibition of HER2 by TR-FRET based LanthaScreen assay; in short: as §3
[27] = target: Mast/stem cell growth factor receptor Kit (Homo sapiens, UniProt P10721); test: Inhibition of cKIT by TR-FRET based LanthaScreen assay; in short: as §1
[28] = Inhibition of COT1 by Caliper mobility shift assay; in short: as §4
[29] = target: Tyrosine-protein kinase JAK2 (Homo sapiens, UniProt O60674); test: Inhibition of JAK2 by TR-FRET based LanthaScreen assay
Insulin receptor = Insulin receptor (Homo sapiens, UniProt P06213); test: Inhibition of INSR by TR-FRET based LanthaScreen assay; in short: as §3
[30] = target: Cyclin-dependent kinase 2 (Homo sapiens, UniProt P24941); test: Inhibition of CDK2A by Caliper mobility shift assay; in short: as §2
[31] = target: MAP kinase-interacting serine/threonine-protein kinase 2 (Homo sapiens, UniProt Q9HBH9); test: Inhibition of MNK2 by TR-FRET based LanthaScreen assay; in short: as §1
[32] = target: MAP kinase-activated protein kinase 5 (Homo sapiens, UniProt Q8IW41); test: Inhibition of MK5 by TR-FRET based LanthaScreen assay; in short: as §3
[33] = target: Dual specificity mitogen-activated protein kinase kinase 2 (Homo sapiens, UniProt P36507); test: Inhibition of MEK2 by TR-FRET based LanthaScreen assay; in short: as §3
[34] = target: Tyrosine-protein kinase BTK (Homo sapiens, UniProt Q06187); test: Inhibition of BTK by TR-FRET based LanthaScreen assay
[35] = target: T1, Vascular endothelial growth factor receptor 2; test: Inhibition of VEGFR2 autophosphorylation by cell based assay
[36] = Chemical stability in HEPES buffer assessed as compound isomerization at pH 7.0 to 7.5 for 24 hrs at 37 degC; type: physicochemical; conditions: read-out: Activity
In short: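 Compound incubated in HEPES buffer at pH 7.0−7.5 for 24 h at 37 °C; read-out is the percentage isomerization to the C7′-C8′ E isomer.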

| Structure (SMILES) | IC50 [3] | IC50 [4] | IC50 [5] | IC50 [6] | IC50 [7] | IC50 [8] | IC50 [9] | IC50 [10] | IC50 [11] | IC50 [12] | IC50 [13] | IC50 [14] | IC50 [15] | IC50 [16] | IC50 (Aurora kinase A) | IC50 [17] | IC50 (Ephrin type-B receptor 4) | IC50 [21] | IC50 [23] | IC50 [27] | further results |
| --- | --- | --- | --- | --- | --- | --- | --- | --- | --- | --- | --- | --- | --- | --- | --- | --- | --- | --- | --- | --- | --- |
| COc1cc(O)c2c(c1)/C=C/C[C@H](O)[C@H](O)C(=O)/C=C\C[C@H](C)OC2=O |  |  |  |  |  |  |  |  |  |  |  |  |  |  |  |  |  |  |  |  | Stability (Plasma [1]): 50%; t1/2 (Plasma [2]): 20 min; t1/2 (Blood): 20 min |
| COc1cc(O)c2c(c1)CCC[C@H](O)CC(=O)/C=C\C[C@H](C)OC2=O | > 10 µM | > 10 µM | > 10 µM | 4.4 µM | > 10 µM | > 10 µM | 0.763 µM | > 10 µM | > 10 µM | 7.2 µM | 6.4 µM | > 10 µM | > 10 µM | 0.0058 µM | > 10 µM | > 10 µM | 7.4 µM | 0.00723 µM | 4.7 µM | 0.673 µM | IC50 [18]: > 10 µM; IC50 [19]: > 10 µM; IC50 [20]: > 10 µM; IC50 (Ephrin type-A receptor 4): > 10 µM; IC50 [22]: > 10 µM; IC50 [24]: > 10 µM; IC50 [25]: > 10 µM; IC50 [26]: > 10 µM; IC50 [28]: > 10 µM; IC50 [29]: > 10 µM; IC50 (Insulin receptor): > 10 µM; IC50 [30]: > 10 µM; IC50 [31]: 0.15 µM |
| COc1cc(O)c2c(c1)CCC[C@H](O)CC(=O)/C=C/C[C@H](C)OC2=O |  |  |  | > 10 µM |  |  | > 10 µM |  |  | > 10 µM | > 10 µM |  |  | 0.19 µM |  |  | > 10 µM | 0.18 µM | > 10 µM | 7.6 µM |  |
| COc1cc(O)c2c(c1)CCCCCC(=O)/C=C\C[C@H](C)OC2=O |  |  |  | > 10 µM |  |  | 3.5 µM |  |  | > 10 µM | > 10 µM |  |  | 0.17 µM |  |  | > 10 µM | 0.095 µM | > 10 µM | > 10 µM | IC50 [32]: > 10 µM; IC50 [33]: 6.84 µM; IC50 [31]: > 10 µM |
| COc1cc(O)c2c(c1)CCC[C@H](O)[C@H](O)C(=O)/C=C\C[C@H](C)OC2=O | > 10 µM | > 10 µM | > 10 µM | 4.1 µM | > 10 µM | > 10 µM | 0.763 µM | > 10 µM | > 10 µM | > 10 µM | 0.95 µM | > 10 µM | > 10 µM | 0.002 µM | > 10 µM | > 10 µM | > 10 µM | 0.00238 µM | 6.2 µM | 0.303 µM | IC50 [34]: > 10 µM; IC50 [18]: > 10 µM; IC50 [19]: > 10 µM; IC50 [35]: 0.057 µM; IC50 [20]: > 10 µM; IC50 (Ephrin type-A receptor 4): > 10 µM; IC50 [22]: > 10 µM; IC50 [32]: 0.64 µM; IC50 [24]: > 10 µM; IC50 [25]: > 10 µM; IC50 [26]: > 10 µM; IC50 [28]: > 10 µM; degraded at 24 h [36]: < 1%; IC50 [33]: 0.015 µM; IC50 [29]: > 10 µM; IC50 (Insulin receptor): > 10 µM; IC50 [30]: > 10 µM |
